Drawing on ChEMBL document CHEMBL1134594 (J Med Chem, 2001), this text covers EC50, Activity and IC50 for nine compounds.

As a reminder, the EC50 is the concentration needed to bring the measured effect to its halfway point. In general, IC50 refers to the point on the concentration scale where inhibition reaches its midpoint.

The target in test [1] is Adenylate cyclase. The test can be described thus: Adenylate cyclase activity measured as 50% inhibitory concentration. It counts as protein assay.
Test [2] addresses Adenylate cyclase (Rattus norvegicus) (UniProt D4A3N4+P26770+Q04400+P26769+Q03343+P40146+Q8CFM9+P21932). The test can be described thus: Adenylate cyclase activity measured as percentage stimulation. More on the design: concentration or dose not given beside the values. It is filed as protein assay.
The target of test [3] is Glucagon receptor (Rattus norvegicus, UniProt P30082). Kind of test: Glucagon receptor binding measured as 50% inhibitory concentration. In short, it runs like this: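 Membranes (50 µg protein) were taken from the livers of male Sprague Dawley rats (200-250 g), purified on a sucrose gradient. […] Nonspecific binding was defined with excess unlabeled peptide and subtracted. Run in triplicate, repeated twice.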
Sequence of Glucagon receptor (P30082 whole entry): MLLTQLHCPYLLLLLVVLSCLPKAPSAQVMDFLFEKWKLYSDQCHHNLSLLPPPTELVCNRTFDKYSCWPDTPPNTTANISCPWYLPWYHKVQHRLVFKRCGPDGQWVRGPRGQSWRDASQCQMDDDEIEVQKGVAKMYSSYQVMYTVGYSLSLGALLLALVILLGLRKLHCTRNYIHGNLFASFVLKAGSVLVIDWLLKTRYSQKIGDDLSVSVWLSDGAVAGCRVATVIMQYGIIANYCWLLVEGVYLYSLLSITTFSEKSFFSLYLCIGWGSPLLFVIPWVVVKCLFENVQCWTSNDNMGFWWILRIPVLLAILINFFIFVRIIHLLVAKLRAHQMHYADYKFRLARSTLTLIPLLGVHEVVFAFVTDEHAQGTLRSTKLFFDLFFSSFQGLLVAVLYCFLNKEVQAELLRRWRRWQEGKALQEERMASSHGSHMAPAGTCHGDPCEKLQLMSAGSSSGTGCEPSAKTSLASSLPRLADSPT

Where a SMILES comes first, the peptide text is derived from it. Bridges are numbered along the chain shown (N, C = ends).

For `CSCC[C@H](NC(=O)[C@H](CC(C)C)NC(=O)[C@H](Cc1c[nH]c2ccccc12)NC(=O)[C@H](CCC(N)=O)NC(=O)[C@@H](NC(=O)[C@H](Cc1ccccc1)NC(=O)[C@@H]1CCC(=O)NCCCC[C@H](NC(=O)[C@H](CO)NC(=O)[C@H](CC(=O)O)NC(=O)[C@H](CC(C)C)NC(=O)[C@H](Cc2ccc(O)cc2)NC(=O)[C@H](CCCCN)NC(=O)[C@H](CO)NC(=O)[C@H](Cc2ccc(O)cc2)NC(=O)[C@H](CC(=O)O)NC(=O)[C@H](CO)NC(=O)[C@@H](NC(=O)[C@H](Cc2ccccc2)NC(=O)[C@@H](NC(=O)CNC(=O)[C@H](CCC(N)=O)NC(=O)[C@H](CO)NC(=O)[C@@H](N)Cc2c[nH]cn2)[C@@H](C)O)[C@@H](C)O)C(=O)N[C@@H](CCCN=C(N)N)C(=O)N[C@@H](C)C(=O)N[C@@H](CCC(N)=O)C(=O)N1)C(C)C)C(=O)N[C@@H](CC(N)=O)C(=O)N[C@H](C(=O)O)[C@@H](C)O`, in test [1], the half-maximal effective concentration (EC50) is 0.27 nM. In test [2], this compound returned an Activity of 98%. In test [3], this compound displayed an IC50 of 0.24 nM.
As for `CSCC[C@H](NC(=O)[C@H](CC(C)C)NC(=O)[C@H](Cc1c[nH]c2ccccc12)NC(=O)[C@H](CCC(N)=O)NC(=O)[C@@H](NC(=O)[C@H](Cc1ccccc1)NC(=O)[C@H](CC(=O)O)NC(=O)[C@H](CCC(N)=O)NC(=O)[C@H](C)NC(=O)[C@H](CCCNC(=N)N)NC(=O)[C@H](CCCNC(=N)N)NC(=O)[C@H](CO)NC(=O)[C@H](CC(=O)O)NC(=O)[C@H](CC(C)C)NC(=O)[C@H](Cc1ccc(O)cc1)NC(=O)[C@H](CS)NC(=O)[C@H](CO)NC(=O)[C@H](Cc1ccc(O)cc1)NC(=O)[C@H](CC(=O)O)NC(=O)[C@H](CO)NC(=O)[C@H](CS)NC(=O)[C@H](Cc1ccccc1)NC(=O)[C@@H](NC(=O)CNC(=O)[C@H](CCC(N)=O)NC(=O)[C@H](CO)NC(=O)[C@@H](N)Cc1cnc[nH]1)[C@@H](C)O)C(C)C)C(=O)N[C@@H](CC(N)=O)C(=O)N[C@H](C(=O)O)[C@@H](C)O` (H-HSQGTFCSDYSCYLDSRRAQDFVQWLMNT-OH), the IC50 in test [3] turned out to be 6.4 nM.
The compound `CSCC[C@H](NC(=O)[C@H](CC(C)C)NC(=O)[C@H](Cc1c[nH]c2ccccc12)NC(=O)[C@H](CCC(N)=O)NC(=O)[C@@H](NC(=O)[C@H](Cc1ccccc1)NC(=O)[C@H](CC(=O)O)NC(=O)[C@H](CCC(N)=O)NC(=O)[C@H](C)NC(=O)[C@H](CCCN=C(N)N)NC(=O)[C@H](CCCN=C(N)N)NC(=O)[C@H](CO)NC(=O)[C@H](CC(=O)O)NC(=O)[C@H](CC(C)C)NC(=O)[C@H](Cc1ccc(O)cc1)NC(=O)[C@H](CCCCN)NC(=O)[C@H](CO)NC(=O)[C@H](Cc1ccc(O)cc1)NC(=O)[C@H](CC(=O)O)NC(=O)[C@H](CO)NC(=O)[C@H](CS)NC(=O)[C@H](Cc1ccccc1)NC(=O)[C@@H](NC(=O)CNC(=O)[C@H](CCC(N)=O)NC(=O)[C@H](CS)NC(=O)[C@@H](N)Cc1c[nH]cn1)[C@@H](C)O)C(C)C)C(=O)N[C@@H](CC(N)=O)C(=O)N[C@H](C(=O)O)[C@@H](C)O` (H-HCQGTFCSDYSKYLDSRRAQDFVQWLMNT-OH) displayed an IC50 in test [3] of 5.6 nM.
On to `CSCC[C@H](NC(=O)[C@H](CC(C)C)NC(=O)[C@H](Cc1c[nH]c2ccccc12)NC(=O)[C@H](CCC(N)=O)NC(=O)[C@@H](NC(=O)[C@H](Cc1ccccc1)NC(=O)[C@H](CC(=O)O)NC(=O)[C@H](CCC(N)=O)NC(=O)[C@H](C)NC(=O)[C@H](CCCN=C(N)N)NC(=O)[C@H](CCCN=C(N)N)NC(=O)[C@H](CO)NC(=O)[C@H](CC(=O)O)NC(=O)[C@H](CC(C)C)NC(=O)[C@H](Cc1ccc(O)cc1)NC(=O)[C@H](CCCCN)NC(=O)[C@H](CO)NC(=O)[C@H](Cc1ccc(O)cc1)NC(=O)[C@H](CS)NC(=O)[C@H](CO)NC(=O)[C@@H](NC(=O)[C@H](Cc1ccccc1)NC(=O)[C@@H](NC(=O)[C@H](CS)NC(=O)[C@H](CCC(N)=O)NC(=O)[C@H](CO)NC(=O)[C@@H](N)Cc1c[nH]cn1)[C@@H](C)O)[C@@H](C)O)C(C)C)C(=O)N[C@@H](CC(N)=O)C(=O)N[C@H](C(=O)O)[C@@H](C)O` (H-HSQCTFTSCYSKYLDSRRAQDFVQWLMNT-OH), for which the EC50 in test [1] turned out to be 295 nM. This compound also had an Activity in test [2] of 18%. The compound also showed a half-maximal inhibitory concentration (IC50) in test [3] of 3.6 nM.
For `CSCC[C@H](NC(=O)[C@H](CC(C)C)NC(=O)[C@H](Cc1c[nH]c2ccccc12)NC(=O)[C@H](CCC(N)=O)NC(=O)[C@@H](NC(=O)[C@H](Cc1ccccc1)NC(=O)[C@H](CC(=O)O)NC(=O)[C@H](CCC(N)=O)NC(=O)[C@H](C)NC(=O)[C@H](CCCN=C(N)N)NC(=O)[C@@H]1CCC(=O)NCCCC[C@H](NC(=O)[C@H](CCCCN)NC(=O)[C@H](CO)NC(=O)[C@H](Cc2ccc(O)cc2)NC(=O)[C@H](CC(=O)O)NC(=O)[C@H](CO)NC(=O)[C@@H](NC(=O)[C@H](Cc2ccccc2)NC(=O)[C@@H](NC(=O)CNC(=O)[C@H](CCC(N)=O)NC(=O)[C@H](CO)NC(=O)[C@@H](N)Cc2c[nH]cn2)[C@@H](C)O)[C@@H](C)O)C(=O)N[C@@H](CC(C)C)C(=O)N[C@@H](CC(=O)O)C(=O)N[C@@H](CO)C(=O)N1)C(C)C)C(=O)N[C@@H](CC(N)=O)C(=O)N[C@H](C(=O)O)[C@@H](C)O` (H-HSQGTFTSDYSKKLDSERAQDFVQWLMNT-OH; lactam 13-17) the same measures were 6.3 nM, 85% and 1.7 nM.
As to `CSCC[C@H](NC(=O)[C@H](CC(C)C)NC(=O)[C@H](Cc1c[nH]c2ccccc12)NC(=O)[C@H](CCC(N)=O)NC(=O)[C@@H](NC(=O)[C@H](Cc1ccccc1)NC(=O)[C@H](CC(=O)O)NC(=O)[C@H](CCC(N)=O)NC(=O)[C@H](C)NC(=O)[C@H](CCCN=C(N)N)NC(=O)[C@H](CCCN=C(N)N)NC(=O)[C@H](CO)NC(=O)[C@H](CC(=O)O)NC(=O)[C@H](CC(C)C)NC(=O)[C@H](Cc1ccc(O)cc1)NC(=O)[C@H](CCCCN)NC(=O)[C@@H]1CCC(=O)NCCCC[C@H](NC(=O)[C@H](Cc2ccccc2)NC(=O)[C@@H](NC(=O)CNC(=O)[C@H](CCC(N)=O)NC(=O)[C@H](CO)NC(=O)[C@@H](N)Cc2c[nH]cn2)[C@@H](C)O)C(=O)N[C@@H](CO)C(=O)N[C@@H](CC(=O)O)C(=O)N[C@@H](Cc2ccc(O)cc2)C(=O)N1)C(C)C)C(=O)N[C@@H](CC(N)=O)C(=O)N[C@H](C(=O)O)[C@@H](C)O` (H-HSQGTFKSDYEKYLDSRRAQDFVQWLMNT-OH; lactam 7-11), in test [1], the EC50 worked out at 47 nM. Further, the Activity in test [2] amounted to 17%.
`CSCC[C@H](NC(=O)[C@H](CC(C)C)NC(=O)[C@H](Cc1c[nH]c2ccccc12)NC(=O)[C@H](CCC(N)=O)NC(=O)[C@@H](NC(=O)[C@H](Cc1ccccc1)NC(=O)[C@H](CC(=O)O)NC(=O)[C@H](CCC(N)=O)NC(=O)[C@H](C)NC(=O)[C@H](CCCN=C(N)N)NC(=O)[C@H](CCCN=C(N)N)NC(=O)[C@H](CO)NC(=O)[C@H](CC(=O)O)NC(=O)[C@H](CC(C)C)NC(=O)[C@H](Cc1ccc(O)cc1)NC(=O)[C@H](CCCCN)NC(=O)[C@H](CO)NC(=O)[C@H](Cc1ccc(O)cc1)NC(=O)[C@@H]1CSSC[C@H](NC(=O)[C@H](CCC(N)=O)NC(=O)[C@H](CO)NC(=O)[C@@H](N)Cc2c[nH]cn2)C(=O)N[C@@H]([C@@H](C)O)C(=O)N[C@@H](Cc2ccccc2)C(=O)N[C@@H]([C@@H](C)O)C(=O)N[C@@H](CO)C(=O)N1)C(C)C)C(=O)N[C@@H](CC(N)=O)C(=O)N[C@H](C(=O)O)[C@@H](C)O` (H-HSQCTFTSCYSKYLDSRRAQDFVQWLMNT-OH; disulfide 4-9): the half-maximal effective concentration (EC50) in test [1] stood at 295 nM. For the same compound, the Activity in test [2] was 7.5%. Also, in test [3], the IC50 stood at 84.5 nM.
In test [1], `CSCC[C@H](NC(=O)[C@H](CC(C)C)NC(=O)[C@H](Cc1c[nH]c2ccccc12)NC(=O)[C@H](CCC(N)=O)NC(=O)[C@@H](NC(=O)[C@H](Cc1ccccc1)NC(=O)[C@H](CC(=O)O)NC(=O)[C@H](CCC(N)=O)NC(=O)[C@H](C)NC(=O)[C@H](CCCN=C(N)N)NC(=O)[C@H](CCCN=C(N)N)NC(=O)[C@H](CO)NC(=O)[C@H](CC(=O)O)NC(=O)[C@H](CC(C)C)NC(=O)[C@@H]1CCC(=O)NCCCC[C@H](NC(=O)[C@H](CO)NC(=O)[C@@H](NC(=O)[C@H](Cc2ccccc2)NC(=O)[C@@H](NC(=O)CNC(=O)[C@H](CCC(N)=O)NC(=O)[C@H](CO)NC(=O)[C@@H](N)Cc2c[nH]cn2)[C@@H](C)O)[C@@H](C)O)C(=O)N[C@@H](Cc2ccc(O)cc2)C(=O)N[C@@H](CO)C(=O)N[C@@H](CCCCN)C(=O)N1)C(C)C)C(=O)N[C@@H](CC(N)=O)C(=O)N[C@H](C(=O)O)[C@@H](C)O` (H-HSQGTFTSKYSKELDSRRAQDFVQWLMNT-OH; lactam 9-13) displayed an EC50 of 23 nM. This compound also had an Activity in test [2] of 19%. The concentration for half-maximal inhibition (IC50) in test [3] worked out at 652 nM.
Consider `CSCC[C@H](NC(=O)[C@H](CC(C)C)NC(=O)[C@H](Cc1c[nH]c2ccccc12)NC(=O)[C@H](CCC(N)=O)NC(=O)[C@@H](NC(=O)[C@H](Cc1ccccc1)NC(=O)[C@H](CC(=O)O)NC(=O)[C@H](CCC(N)=O)NC(=O)[C@H](C)NC(=O)[C@H](CCCNC(=N)N)NC(=O)[C@H](CCCNC(=N)N)NC(=O)[C@H](CO)NC(=O)[C@H](CC(=O)O)NC(=O)[C@H](CC(C)C)NC(=O)[C@H](Cc1ccc(O)cc1)NC(=O)[C@H](CCCCN)NC(=O)[C@@H]1CCC(=O)NCCCC[C@H](NC(=O)[C@H](Cc2ccccc2)NC(=O)[C@@H](NC(=O)CNC(=O)[C@H](CCC(N)=O)NC(=O)[C@H](CO)NC(=O)[C@@H](N)Cc2cnc[nH]2)[C@@H](C)O)C(=O)N[C@@H](CO)C(=O)N[C@@H](CC(=O)O)C(=O)N[C@@H](Cc2ccc(O)cc2)C(=O)N1)C(C)C)C(=O)N[C@@H](CC(N)=O)C(=O)N[C@H](C(=O)O)[C@@H](C)O` (H-HSQGTFKSDYEKYLDSRRAQDFVQWLMNT-OH; lactam 7-11), for which the IC50 in test [3] was 13.6 nM.
